ChEMBL document CHEMBL1155944 (J Med Chem, 2008)
pEC50, pIC50: −log10 of the molar value.

Columns and labels:
[1] = Agonist activity at rat GABAA alpha-1F64C-beta-2 receptor mutant expressed in Xenopus laevis oocytes assessed as reduction of GABA-induced current at -60 mV at 10 mM by Two-Electrode voltage clamp method in presence of 10 uM 2-sulfonatoethyl methanethiosulfonate; assay type: functional, Oocyte; parameters: scale not given: the % may be the effect or the level left
[2] = biological target: T1, GABA A receptor alpha-2/beta-2/gamma-2 (Rattus norvegicus) (UniProt P18508+P23576+P63138); experiment: Intrinsic activity at recombinant rat GABAA alpha-2-beta-3-gamma-2 receptor expressed in HEK293 cells assessed as induction of current at 1 mM by whole-cell patch-clamp technique relative to GABA; assay type: cell-based
Outline: (§1)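 Rat αiβ3γ2S receptors transiently expressed in HEK293 cells, with EGFP marking transfected cells, recorded 2 days after transfection. Whole-cell patch clamp in HEPES saline, pH 7.35. Drug applied alone at 1, 10, 100 and 1000 μM. […] Data from at least four cells.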

[3] = Agonist activity at rat GABAA alpha-1F64C-beta-2 receptor mutant expressed in Xenopus laevis oocytes at -60 mV by Two-Electrode voltage clamp method; assay type: functional, cell-based; conditions: Oocyte
[4] = biological target: Gamma-aminobutyric acid receptor subunit alpha-3 (Rattus norvegicus) (UniProt P20236); experiment: Intrinsic activity at recombinant rat GABAA alpha-3-beta-3-gamma-2 receptor expressed in HEK293 cells assessed as induction of current at 1 mM by whole-cell patch-clamp technique relative to GABA; assay type: cell-based; outline: as §1
Gamma-aminobutyric acid receptor subunit alpha-3 (Rattus norvegicus), sequence (P20236 whole entry): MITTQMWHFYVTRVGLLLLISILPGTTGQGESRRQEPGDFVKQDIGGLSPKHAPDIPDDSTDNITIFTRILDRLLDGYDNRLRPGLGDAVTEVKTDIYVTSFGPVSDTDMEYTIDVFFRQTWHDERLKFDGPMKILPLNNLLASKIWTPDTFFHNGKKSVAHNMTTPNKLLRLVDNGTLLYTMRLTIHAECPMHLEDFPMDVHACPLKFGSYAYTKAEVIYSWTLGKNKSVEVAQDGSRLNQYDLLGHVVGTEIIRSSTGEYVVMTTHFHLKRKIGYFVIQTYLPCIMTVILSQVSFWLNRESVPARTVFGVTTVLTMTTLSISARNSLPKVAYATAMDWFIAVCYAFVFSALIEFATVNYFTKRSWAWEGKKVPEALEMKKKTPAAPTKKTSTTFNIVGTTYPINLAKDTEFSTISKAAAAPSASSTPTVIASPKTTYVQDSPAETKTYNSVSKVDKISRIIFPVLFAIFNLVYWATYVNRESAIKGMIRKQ

[5] = biological target: Gamma-aminobutyric acid receptor subunit alpha-1 (Rattus norvegicus) (UniProt P62813); experiment: Agonist activity at rat wild type GABAA alpha-1-beta-2 receptor expressed in Xenopus laevis oocytes as inhibition of GABA-induced current at -60 mV at 1 mM by Two-Electrode voltage clamp method; assay type: functional, cell-based; parameters: scale not given: the % may be the effect or the level left; conditions: Oocyte
Gamma-aminobutyric acid receptor subunit alpha-1 (Rattus norvegicus), sequence (P62813 whole entry): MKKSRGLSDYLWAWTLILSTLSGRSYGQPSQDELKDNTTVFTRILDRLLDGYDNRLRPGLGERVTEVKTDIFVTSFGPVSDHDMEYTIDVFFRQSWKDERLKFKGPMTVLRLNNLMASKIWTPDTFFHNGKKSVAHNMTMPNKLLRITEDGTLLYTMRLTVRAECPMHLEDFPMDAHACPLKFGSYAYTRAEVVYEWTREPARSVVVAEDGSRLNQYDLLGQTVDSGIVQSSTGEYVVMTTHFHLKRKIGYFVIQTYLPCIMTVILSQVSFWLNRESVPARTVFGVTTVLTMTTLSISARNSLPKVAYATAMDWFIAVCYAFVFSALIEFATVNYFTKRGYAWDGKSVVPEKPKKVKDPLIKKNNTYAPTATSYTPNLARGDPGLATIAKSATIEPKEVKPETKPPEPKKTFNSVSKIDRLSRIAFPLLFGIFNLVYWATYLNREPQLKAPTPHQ
Outline: (§2)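 Xenopus oocytes injected with rat α1 (wt or cysteine mutant) plus β2 mRNA, kept 2–10 days at 17 °C. Two-electrode voltage clamp at −60 mV, room temperature, Ca2+-free frog Ringer, pH 7.5.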

[6] = Agonist activity at rat GABAA alpha-1R66C-beta-2 receptor mutant expressed in Xenopus laevis oocytes assessed as reduction of GABA-induced current at -60 mV at 30 mM by Two-Electrode voltage clamp method in presence of 5.5 mM GABA; assay type: functional, Oocyte; parameters: scale not given: the % may be the effect or the level left
Outline: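 α1R66Cβ2 oocytes, two-electrode voltage clamp at −60 mV. […] Then 10 mM MTSES (12 s) and 10 mM DTT (20 s) were applied. Reaction rate fitted monoexponentially against cumulative application time.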

[7] = Agonist activity at rat GABAA alpha-1F64C-beta-2 receptor mutant expressed in Xenopus laevis oocytes at -60 mV at 30 mM by Two-Electrode voltage clamp method; assay type: functional, Oocyte
Outline: (§3)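 Rat α1β2 receptors (wt or cysteine mutant) expressed in Xenopus oocytes. Two-electrode voltage clamp at −60 mV, room temperature, Ca2+-free frog Ringer, pH 7.5. Increasing test concentrations applied alone. Currents normalized to the maximal GABA-induced current. Some dose-response curves had only two trials.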

[8] = Agonist activity at rat GABAA alpha-1S68C-beta-2 receptor mutant expressed in Xenopus laevis oocytes at -60 mV at 30 mM by Two-Electrode voltage clamp method; assay type: functional, Oocyte; outline: as §3
[9] = Agonist activity at rat GABAA alpha-1S68C-beta-2 receptor mutant expressed in Xenopus laevis oocytes assessed as reduction of GABA-induced current at -60 mV at 10 mM by Two-Electrode voltage clamp method in presence of 450 uM 2-sulfonatoethyl methanethiosulfonate; assay type: functional, Oocyte; parameters: scale not given: the % may be the effect or the level left
[10] = biological target: GABA A receptor alpha-5/beta-3/gamma-2 (Rattus norvegicus) (UniProt P18508+P19969+P63079); experiment: Intrinsic activity at recombinant rat GABAA alpha-5-beta-3-gamma-2 receptor expressed in HEK293 cells assessed as induction of current at 1 mM by whole-cell patch-clamp technique relative to GABA; assay type: cell-based; outline: as §1
[11] = biological target: T2, Gamma-aminobutyric acid receptor subunit alpha-1 (Rattus norvegicus, UniProt P62813+P63138); experiment: Agonist activity at rat wild type GABAA alpha-1-beta-2 receptor expressed in Xenopus laevis oocytes at -60 mV by Two-Electrode voltage clamp method; assay type: functional, cell-based, Oocyte
T2 sequence (P62813 whole entry, one chain of several): as the sequence (P62813 whole entry) above

[12] = biological target: Gamma-aminobutyric acid receptor subunit alpha-1 (Rattus norvegicus) (UniProt P62813); experiment: Agonist activity at rat wild type GABAA alpha-1-beta-2 receptor expressed in Xenopus laevis oocytes at -60 mV at 30 mM by Two-Electrode voltage clamp method; assay type: functional, cell-based; conditions: Oocyte; outline: as §3
Rattus norvegicus [13] = organism: Rattus norvegicus; experiment: Displacement of [3H]Muscimol from GABAA alpha-1-alpha-5 receptor in Sprague-Dawley rat brain cortex membrane at 100 uM
Outline: (§4)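 Well-washed membranes from adult male Sprague-Dawley rat cortex or cerebellum (50–200 μg protein). Incubated 60 min on ice in 50 mM Tris/citrate, pH 7.3, with 6 nM [3H]muscimol and test compound. […] Filtered and counted by scintillation. IC50 and pseudo-Hill coefficient obtained by nonlinear regression.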

Rattus norvegicus [14] = organism: Rattus norvegicus; experiment: Displacement of [3H]Muscimol from GABAA alpha-1-alpha-5 receptor in Sprague-Dawley rat brain cortex membrane at 1 mM; outline: as §4
[15] = Agonist activity at rat GABAA alpha-1F64C-beta-2 receptor mutant expressed in Xenopus laevis oocytes assessed as inhibition of GABA-induced current at -60 mV at 1 mM by Two-Electrode voltage clamp method; assay type: functional, Oocyte; parameters: scale not given: the % may be the effect or the level left; outline: as §2
[16] = biological target: Gamma-aminobutyric acid receptor subunit alpha-6 (Rattus norvegicus) (UniProt P30191); experiment: Displacement of [3H]Muscimol from GABAAalpha6 receptor in Sprague-Dawley rat brain cerebellum membrane at 1 mM; assay type: tissue-based; outline: as §4
Gamma-aminobutyric acid receptor subunit alpha-6 (Rattus norvegicus), sequence (P30191 whole entry): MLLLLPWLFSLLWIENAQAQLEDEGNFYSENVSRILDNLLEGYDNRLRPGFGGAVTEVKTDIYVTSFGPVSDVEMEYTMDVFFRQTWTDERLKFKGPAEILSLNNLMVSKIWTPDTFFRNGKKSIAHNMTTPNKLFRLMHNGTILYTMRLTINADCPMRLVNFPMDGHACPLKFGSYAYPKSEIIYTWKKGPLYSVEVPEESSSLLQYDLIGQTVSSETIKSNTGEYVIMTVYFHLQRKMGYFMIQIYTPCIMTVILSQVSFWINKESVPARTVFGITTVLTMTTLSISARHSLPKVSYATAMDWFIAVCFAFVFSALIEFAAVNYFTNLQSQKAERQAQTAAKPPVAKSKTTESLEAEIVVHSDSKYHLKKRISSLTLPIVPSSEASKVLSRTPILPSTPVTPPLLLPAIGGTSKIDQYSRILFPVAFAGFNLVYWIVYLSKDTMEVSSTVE

[17] = Agonist activity at rat GABAA alpha-1S68C-beta-2 receptor mutant expressed in Xenopus laevis oocytes as inhibition of GABA-induced current at -60 mV at 1 mM by Two-Electrode voltage clamp method; assay type: functional, Oocyte; parameters: scale not given: the % may be the effect or the level left; outline: as §2
[18] = biological target: T1, GABA A receptor alpha-2/beta-2/gamma-2 (Rattus norvegicus); experiment: Antagonist activity at recombinant rat GABAA alpha-2-beta-3-gamma-2 receptor expressed in HEK293 cells assessed as inhibition of GABA-induced current at 1 uM by whole-cell patch-clamp technique; assay type: functional, cell-based; parameters: scale not given: the % may be the effect or the level left
Outline: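 HEK293 cells transiently transfected by calcium phosphate with rat αi, β3, γ2S and EGFP cDNAs, recorded 2 days later. Whole-cell patch clamp in HEPES saline, pH 7.35. […] Response expressed relative to the GABA-alone current. Data from at least four cells.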

[19] = biological target: T2, Gamma-aminobutyric acid receptor subunit alpha-1; experiment: Agonist activity at rat wild type GABAA alpha-1-beta-2 receptor expressed in Xenopus laevis oocytes as inhibition of GABA-induced current at -60 mV by Two-Electrode voltage clamp method in presence of picrotoxinin; assay type: functional, cell-based, Oocyte
[20] = Agonist activity at rat GABAA alpha-1S68C-beta-2 receptor mutant expressed in Xenopus laevis oocytes at -60 mV by Two-Electrode voltage clamp method; assay type: functional, cell-based; conditions: Oocyte
Rattus norvegicus [21] = organism: Rattus norvegicus; experiment: (§5) Displacement of [3H]Muscimol from GABAA alpha-1-alpha-5 receptor in Sprague-Dawley rat brain cortex membrane; outline: as §4
[22] = biological target: Gamma-aminobutyric acid receptor subunit alpha-6 (Rattus norvegicus) (UniProt P30191); experiment: Displacement of [3H]Muscimol from GABAAalpha6 receptor in Sprague-Dawley rat brain cerebellum membrane at 100 uM; assay type: tissue-based; outline: as §4
[23] = biological target: Gamma-aminobutyric acid receptor subunit alpha-6 (Rattus norvegicus, UniProt P30191); experiment: (§6) Displacement of [3H]Muscimol from GABAAalpha6 receptor in Sprague-Dawley rat brain cerebellum membrane; assay type: tissue-based; outline: as §4
Gamma-aminobutyric acid receptor subunit alpha-6 (Rattus norvegicus, UniProt P30191), sequence (P30191 whole entry): as above

[24] = biological target: Gamma-aminobutyric acid receptor subunit alpha-6 (Rattus norvegicus) (UniProt P30191); experiment: as §6; assay type: tissue-based; outline: as §4
[25] = Agonist activity at rat GABAA alpha-1S68C-beta-2 receptor mutant expressed in Xenopus laevis oocytes as inhibition of GABA-induced current at -60 mV by Two-Electrode voltage clamp method in presence of picrotoxinin; assay type: functional, cell-based; conditions: Oocyte
[26] = biological target: Gamma-aminobutyric acid receptor subunit alpha-1 (Rattus norvegicus) (UniProt P62813); experiment: Agonist activity at rat wild type GABAA alpha-1-beta-2 receptor expressed in Xenopus laevis oocytes assessed as inhibition of drug-induced current at -60 mV at 10 mM in presence of 100 uM picrotoxinin by Two-Electrode voltage clamp method; assay type: functional, cell-based; parameters: scale not given: the % may be the effect or the level left; conditions: Oocyte
Outline: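 Oocytes expressing rat α1β2, two-electrode voltage clamp at −60 mV. Several 10 mM test pulses applied, then washout. 100 μM picrotoxinin applied, immediately followed by co-application of 10 mM drug plus 100 μM picrotoxinin, and the current recorded.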

[27] = Agonist activity at rat GABAA alpha-1F64C-beta-2 receptor mutant expressed in Xenopus laevis oocytes assessed as inhibition of GABA-induced current at -60 mV by Two-Electrode voltage clamp method in presence of picrotoxinin; assay type: functional, cell-based; conditions: Oocyte
[28] = Agonist activity at rat GABAA alpha-1R66C-beta-2 receptor mutant expressed in Xenopus laevis oocytes assessed as inhibition of GABA-induced current at -60 mV at 10 mM in presence of 2 mM 2-sulfonatoethyl methanethiosulfonate by Two-Electrode voltage clamp method; assay type: functional, Oocyte; parameters: scale not given: the % may be the effect or the level left
[29] = biological target: GABA A receptor alpha-5/beta-3/gamma-2 (Rattus norvegicus, UniProt P18508+P19969+P63079); experiment: Agonist activity at rat recombinant GABAA alpha-5-beta-3-gamma-2 receptor expressed in HEK293 cells assessed as normalization of GABA-induced current by whole cell patch-clamp technique; assay type: functional, cell-based
GABA A receptor alpha-5/beta-3/gamma-2, sequence (P18508 whole entry): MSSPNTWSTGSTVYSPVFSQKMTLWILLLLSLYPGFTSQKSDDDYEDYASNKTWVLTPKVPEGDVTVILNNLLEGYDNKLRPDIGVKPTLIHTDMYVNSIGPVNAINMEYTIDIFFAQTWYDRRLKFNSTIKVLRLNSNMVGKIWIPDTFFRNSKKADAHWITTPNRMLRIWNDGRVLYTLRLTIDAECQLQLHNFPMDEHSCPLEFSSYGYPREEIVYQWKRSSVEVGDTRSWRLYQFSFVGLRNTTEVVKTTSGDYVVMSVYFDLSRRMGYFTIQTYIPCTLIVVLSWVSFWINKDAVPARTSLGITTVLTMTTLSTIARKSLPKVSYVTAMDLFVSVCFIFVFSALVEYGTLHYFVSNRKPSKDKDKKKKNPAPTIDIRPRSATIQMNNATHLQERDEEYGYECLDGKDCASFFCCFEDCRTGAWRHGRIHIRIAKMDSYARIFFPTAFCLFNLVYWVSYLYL
GABA A receptor alpha-5/beta-3/gamma-2, sequence (P19969 whole entry): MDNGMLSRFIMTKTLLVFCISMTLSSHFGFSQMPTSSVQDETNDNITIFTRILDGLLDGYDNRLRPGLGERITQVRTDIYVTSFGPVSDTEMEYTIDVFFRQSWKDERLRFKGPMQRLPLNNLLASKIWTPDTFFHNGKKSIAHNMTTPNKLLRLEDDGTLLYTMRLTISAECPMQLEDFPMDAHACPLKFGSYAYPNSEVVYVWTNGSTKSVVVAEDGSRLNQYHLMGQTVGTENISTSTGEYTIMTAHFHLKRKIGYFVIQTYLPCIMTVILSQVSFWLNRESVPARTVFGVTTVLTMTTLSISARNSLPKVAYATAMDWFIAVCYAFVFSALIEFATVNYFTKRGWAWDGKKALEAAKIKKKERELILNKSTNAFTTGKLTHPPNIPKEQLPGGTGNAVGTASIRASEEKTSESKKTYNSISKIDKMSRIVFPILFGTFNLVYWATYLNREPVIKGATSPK
GABA A receptor alpha-5/beta-3/gamma-2, sequence (P63079 whole entry): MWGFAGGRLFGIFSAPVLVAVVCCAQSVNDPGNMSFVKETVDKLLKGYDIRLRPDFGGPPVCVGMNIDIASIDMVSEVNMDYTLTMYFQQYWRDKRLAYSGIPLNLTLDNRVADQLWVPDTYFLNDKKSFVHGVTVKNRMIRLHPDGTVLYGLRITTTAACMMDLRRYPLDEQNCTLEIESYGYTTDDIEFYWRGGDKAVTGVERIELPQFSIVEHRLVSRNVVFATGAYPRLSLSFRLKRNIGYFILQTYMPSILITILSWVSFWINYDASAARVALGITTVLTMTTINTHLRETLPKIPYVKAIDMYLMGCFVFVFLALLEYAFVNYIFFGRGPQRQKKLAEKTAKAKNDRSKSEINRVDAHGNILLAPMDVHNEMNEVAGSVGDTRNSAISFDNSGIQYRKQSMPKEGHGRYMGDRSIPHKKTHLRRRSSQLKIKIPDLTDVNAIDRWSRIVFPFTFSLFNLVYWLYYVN
Outline: (§7)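 HEK293 cells transiently co-transfected (calcium phosphate) with rat αi, β3 and γ2S cDNAs plus EGFP marker; recorded 2 days later by whole-cell patch clamp in HEPES saline pH 7.35.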

[30] = biological target: Gamma-aminobutyric acid receptor subunit alpha-6 (Rattus norvegicus, UniProt P18508+P30191+P63079); experiment: Agonist activity at rat recombinant GABAA alpha-6-beta-3-gamma-2 receptor expressed in HEK293 cells assessed as normalization of GABA-induced current by whole cell patch-clamp technique; assay type: functional, cell-based
Gamma-aminobutyric acid receptor subunit alpha-6 (Rattus norvegicus, UniProt P18508+P30191+P63079), sequence (P30191 whole entry, the tested form may be a part, one chain of several): as the sequence (P30191 whole entry) above
Outline: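 HEK293 cells transiently transfected by calcium phosphate with rat α6 (2 μg), β3 (0.4 μg) and γ2S (0.3 μg) cDNAs plus 1 μg EGFP vector per plate. Whole-cell patch clamp was done 2 days later on EGFP-positive cells in HEPES saline at pH 7.35. Compound was applied alone by fast perfusion at 1, 10, 100 and 1000 μM.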

[31] = biological target: GABA-A receptor; alpha-1/beta-2/gamma-2 (Rattus norvegicus) (UniProt P18508+P62813+P63138); experiment: Intrinsic activity at recombinant rat GABAA alpha-1-beta-3-gamma-2 receptor expressed in HEK293 cells assessed as induction of current at 1 mM by whole-cell patch-clamp technique relative to GABA; assay type: cell-based; outline: as §1
[32] = biological target: Gamma-aminobutyric acid receptor subunit alpha-6 (Rattus norvegicus) (UniProt P30191); experiment: Intrinsic activity at recombinant rat GABAA alpha-6-beta-3-gamma-2 receptor expressed in HEK293 cells assessed as induction of current at 1 mM by whole-cell patch-clamp technique relative to GABA; assay type: cell-based; outline: as §1
[33] = biological target: Gamma-aminobutyric acid receptor subunit alpha-4 (Rattus norvegicus, UniProt P18508+P28471+P63079); experiment: Agonist activity at rat recombinant GABAA alpha-4-beta-3-gamma-2 receptor expressed in HEK293 cells assessed as normalization of GABA-induced current by whole cell patch-clamp technique; assay type: functional, cell-based; outline: as §7
Gamma-aminobutyric acid receptor subunit alpha-4, sequence (P28471 whole entry, one chain of several): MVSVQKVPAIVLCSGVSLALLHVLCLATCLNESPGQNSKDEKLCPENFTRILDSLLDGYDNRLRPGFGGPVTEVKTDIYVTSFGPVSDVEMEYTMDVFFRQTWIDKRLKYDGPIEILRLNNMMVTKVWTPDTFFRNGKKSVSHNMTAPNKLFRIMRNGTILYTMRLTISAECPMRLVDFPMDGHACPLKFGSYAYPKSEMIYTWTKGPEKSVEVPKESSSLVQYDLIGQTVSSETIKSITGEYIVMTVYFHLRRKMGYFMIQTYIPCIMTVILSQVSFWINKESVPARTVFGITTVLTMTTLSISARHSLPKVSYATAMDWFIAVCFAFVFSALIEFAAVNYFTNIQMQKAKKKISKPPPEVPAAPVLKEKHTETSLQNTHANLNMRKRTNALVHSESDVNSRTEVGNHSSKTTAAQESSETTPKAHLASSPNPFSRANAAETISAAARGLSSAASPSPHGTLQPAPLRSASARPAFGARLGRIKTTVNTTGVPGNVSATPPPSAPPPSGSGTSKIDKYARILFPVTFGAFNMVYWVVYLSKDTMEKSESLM

[34] = biological target: Gamma-aminobutyric acid receptor subunit alpha-3 (Rattus norvegicus, UniProt P18508+P20236+P63079); experiment: Agonist activity at rat recombinant GABAA alpha-3-beta-3-gamma-2 receptor expressed in HEK293 cells assessed as normalization of GABA-induced current by whole cell patch-clamp technique; assay type: functional, cell-based; outline: as §7
Gamma-aminobutyric acid receptor subunit alpha-3, sequence (P20236 whole entry, one chain of several): as the sequence (P20236 whole entry) above

[35] = biological target: Gamma-aminobutyric acid receptor subunit alpha-4 (Rattus norvegicus) (UniProt P28471); experiment: Intrinsic activity at recombinant rat GABAA alpha-4-beta-3-gamma-2 receptor expressed in HEK293 cells assessed as induction of current at 1 mM by whole-cell patch-clamp technique relative to GABA; assay type: cell-based; outline: as §1
Gamma-aminobutyric acid receptor subunit alpha-4 (Rattus norvegicus), sequence (P28471 whole entry): as the sequence (P28471 whole entry, one chain of several) above

[36] = as §5; outline: as §4

`Cl.Sc1nnc(C2CCNCC2)o1` showed an Activity [1] of 47%, an Activity [2] of 23% and a pEC50 [3] of 2.26. The Activity [4] was 13%, the Activity [5] was 6.8% and the Activity [6] was 68%. It also gave an Activity [7] of 60%, an Activity [8] of 17% and an Activity [9] of 40%. For the same compound, the Activity [10] was 48%, the pEC50 [11] was 2.02 and the Activity [12] was 20%. For the same compound, the inhibition (Rattus norvegicus [13]) was 68%, the inhibition (Rattus norvegicus [14]) was 94% and the Activity [15] was 9%. It also gave an inhibition [16] of 91%, an Activity [17] of 3% and an Activity [18] of 39%. It also gave a pIC50 [19] of 4.23, a pEC50 [20] of 2.00 and a logIC50 (Rattus norvegicus [21]) of 1.67. The inhibition [22] was 64%, the pIC50 [23] was 4.18 and the logIC50 [24] was 1.82. The pIC50 [25] was 4.34, the Activity [26] was 80% and the pIC50 [27] was 4.25. It also gave an Activity [28] of 77%.

Work on `NCc1nnc(O)o1` yielded a pEC50 [29] of 3.86, a pEC50 [30] of 4.52 and an Activity [31] of 0.93. It also gave an Activity [2] of 0.88, an Activity [4] of 0.59 and an Activity [32] of 1.03. The Activity [10] was 0.95, the inhibition (Rattus norvegicus [13]) was 99% and the inhibition (Rattus norvegicus [14]) was 104%. The pEC50 [33] was 3.89, the inhibition [16] was 102% and the pEC50 [34] was 2.64. It also gave an Activity [35] of 0.97, a pIC50 [36] of 5.85 and a logIC50 (Rattus norvegicus [21]) of 0.139. It also gave an inhibition [22] of 97%, a pIC50 [23] of 5.96 and a logIC50 [24] of 0.048.
